Measured values published in ChEMBL document CHEMBL4014347, “Targeting Mycolic Acid Transport by Indole-2-carboxamides for the Treatment of Mycobacterium abscessus Infections” (J Med Chem, 2017).
Converted amounts (≈) assume the structure as drawn. The source made the active and inactive calls. The rule behind the calls is not given here.

Key:
Type in all cases: functional
[1] = test system: Mycobacteroides abscessus; test: Antibacterial activity against Mycobacterium abscessus CIP104536 smooth variant infected in PMA activated THP-1 macrophages assessed as reduction in viable colony forming unit at 96 ug/ml measured upto 4 days post treatment by fluorescence microscopic method
Method in brief: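 THP-1 cells in RPMI with 10% FBS, differentiated with 20 ng/mL PMA for 48 h at 37 °C; infected at MOI 1:2 for 2 h under 5% CO2; washed, 200 μg/mL amikacin for 1 h, washed; drug medium renewed daily; lysed in 1% Triton X100 at 0, 48, 96 h and plated for CFU; triplicates, two independent experiments.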

[2] = test system: Mycobacteroides abscessus; test: Antibacterial activity against Mycobacterium abscessus CIP104536 smooth variant assessed as reduction in viable colony forming unit at 8 ug/ml after 4 days by time-kill assay
Method in brief: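 Set up as microdilution MIC plates in cation-adjusted Mueller−Hinton broth with smooth CIP 104536; serial dilutions plated after 0, 24, 48, 72 and 96 h of drug exposure; CFU counted after 4 days at 30 °C; mean of triplicate log10 values, representative of three independent experiments.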

[3] = test system: Mycobacteroides abscessus; test: Antibacterial activity against Mycobacterium abscessus CIP104536 smooth variant expressing tdTomato infected in PMA activated THP-1 macrophages assessed as protection against […] infection after 4 days post treatment by microscopic method
Method in brief: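 THP-1 macrophages, PMA-differentiated, infected with tdTomato-expressing M. abscessus, amikacin-treated and drug-exposed as in the CFU assay; at 96 h, bacteria-containing macrophages counted under fluorescence microscopy (4297 total cells) to give percentage of infected cells.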

[4] = test system: Mycobacteroides abscessus; test: Antibacterial activity against CF patient derived Mycobacterium abscessus subsp. massiliense isolate 122 smooth variant after 3 to 5 days by two fold serial dilution method
Method in brief: (§1)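 Broth microdilution in cation-adjusted Mueller−Hinton broth per CLSI; inoculum 5 × 10^6 CFU/mL of exponential-phase bacteria; two-fold serial dilutions, solvent-only wells as control; 30 °C for 3−5 days; MIC read visually and confirmed by absorbance at 560 nm; triplicate on three independent occasions.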

[5] = test system: Mycobacteroides abscessus; test: Antibacterial activity against Addison's disease patient derived Mycobacterium abscessus subsp. massiliense isolate CIP108297 rough variant after 3 to 5 days by two fold serial dilution method; method in brief: as §1
[6] = test system: Mycobacteroides abscessus; test: Antibacterial activity against Addison's disease patient derived Mycobacterium abscessus subsp. massiliense isolate CIP108297 smooth variant after 3 to 5 days by two fold serial dilution method; method in brief: as §1
[7] = Antibacterial activity against non CF patient derived Mycobacterium abscessus subsp. bolletii isolate 17 smooth variant after 3 to 5 days by two fold serial dilution method; settings: Mycobacteroides abscessus; method in brief: as §1
[8] = test system: Mycobacteroides abscessus; test: Antibacterial activity against non CF patient derived Mycobacterium abscessus subsp. abscessus isolate CIP104536 rough variant after 3 to 5 days by two fold serial dilution method; method in brief: as §1
[9] = test system: Mycobacteroides abscessus; test: Antibacterial activity against CF patient derived Mycobacterium abscessus subsp. abscessus rough variant after 3 to 5 days by two fold serial dilution method; method in brief: as §1
[10] = test system: Mycobacteroides abscessus; test: Antibacterial activity against CF patient derived Mycobacterium abscessus subsp. massiliense isolate 185 smooth variant after 3 to 5 days by two fold serial dilution method; method in brief: as §1
[11] = Antibacterial activity against Mycobacterium abscessus subsp. bolletii isolate CIP108541 smooth variant after 3 to 5 days by two fold serial dilution method; settings: Mycobacteroides abscessus; method in brief: as §1
[12] = test system: Mycobacteroides abscessus; test: Antibacterial activity against CF patient derived Mycobacterium abscessus subsp. abscessus smooth variant after 3 to 5 days by two fold serial dilution method; method in brief: as §1
[13] = test system: Mycobacteroides abscessus; test: Antibacterial activity against CF patient derived Mycobacterium abscessus subsp. massiliense isolate 107 smooth variant after 3 to 5 days by two fold serial dilution method; method in brief: as §1
[14] = test system: Mycobacteroides abscessus; test: Antibacterial activity against CF patient derived Mycobacterium abscessus subsp. abscessus isolate 2648 rough variant after 3 to 5 days by two fold serial dilution method; method in brief: as §1
[15] = test system: Mycobacteroides abscessus; test: Antibacterial activity against CF patient derived Mycobacterium abscessus subsp. massiliense isolate 210 rough variant after 3 to 5 days by two fold serial dilution method; method in brief: as §1
[16] = test system: Mycobacteroides abscessus; test: Antibacterial activity against CF patient derived Mycobacterium abscessus subsp. massiliense isolate 212 smooth variant after 3 to 5 days by two fold serial dilution method; method in brief: as §1
[17] = Antibacterial activity against CF patient derived Mycobacterium abscessus subsp. bolletii isolate 108 rough variant after 3 to 5 days by two fold serial dilution method; settings: Mycobacteroides abscessus; method in brief: as §1
[18] = test system: Mycobacteroides abscessus; test: Antibacterial activity against non CF patient derived Mycobacterium abscessus subsp. abscessus isolate 3022 rough variant after 3 to 5 days by two fold serial dilution method; method in brief: as §1
[19] = test system: Mycobacteroides abscessus; test: Antibacterial activity against CF patient derived Mycobacterium abscessus subsp. massiliense isolate 111 smooth variant after 3 to 5 days by two fold serial dilution method; method in brief: as §1
[20] = Antibacterial activity against CF patient derived Mycobacterium abscessus subsp. bolletii isolate 97 smooth variant after 3 to 5 days by two fold serial dilution method; settings: Mycobacteroides abscessus; method in brief: as §1
[21] = Antibacterial activity against non CF patient derived Mycobacterium abscessus subsp. bolletii isolate 19 rough variant after 3 to 5 days by two fold serial dilution method; settings: Mycobacteroides abscessus; method in brief: as §1
[22] = test system: Mycobacteroides abscessus; test: Antibacterial activity against CF patient derived Mycobacterium abscessus subsp. abscessus isolate 2069 smooth variant after 3 to 5 days by two fold serial dilution method; method in brief: as §1
[23] = test system: Mycobacteroides abscessus; test: Antibacterial activity against CF patient derived Mycobacterium abscessus subsp. abscessus isolate 1298 smooth variant after 3 to 5 days by two fold serial dilution method; method in brief: as §1
[24] = Antibacterial activity against CF patient derived Mycobacterium abscessus subsp. bolletii isolate 114 smooth variant after 3 to 5 days by two fold serial dilution method; settings: Mycobacteroides abscessus; method in brief: as §1
[25] = test system: Mycobacteroides abscessus; test: Antibacterial activity against non CF patient derived Mycobacterium abscessus subsp. abscessus isolate 2587 smooth variant after 3 to 5 days by two fold serial dilution method; method in brief: as §1
[26] = test system: Mycobacteroides abscessus; test: Antibacterial activity against CF patient derived Mycobacterium abscessus subsp. massiliense isolate 120 smooth variant after 3 to 5 days by two fold serial dilution method; method in brief: as §1
[27] = test system: Mycobacteroides abscessus; test: Antibacterial activity against CF patient derived Mycobacterium abscessus subsp. abscessus isolate 2524 rough variant after 3 to 5 days by two fold serial dilution method; method in brief: as §1
[28] = test system: Mycobacteroides abscessus; test: Antibacterial activity against CF patient derived Mycobacterium abscessus subsp. massiliense isolate 100 smooth variant after 3 to 5 days by two fold serial dilution method; method in brief: as §1
[29] = test system: Mycobacteroides abscessus; test: Antibacterial activity against non CF patient derived Mycobacterium abscessus subsp. abscessus isolate CIP104536 smooth variant after 3 to 5 days by two fold serial dilution method; method in brief: as §1
[30] = test system: Mycobacteroides abscessus; test: Antibacterial activity against CF patient derived Mycobacterium abscessus subsp. massiliense isolate 140 smooth variant after 3 to 5 days by two fold serial dilution method; method in brief: as §1
[31] = Antibacterial activity against CF patient derived Mycobacterium abscessus subsp. bolletii isolate 112 rough variant after 3 to 5 days by two fold serial dilution method; settings: Mycobacteroides abscessus; method in brief: as §1
[32] = test system: Mycobacteroides abscessus; test: Antibacterial activity against CF patient derived Mycobacterium abscessus subsp. abscessus isolate 3321 smooth variant after 3 to 5 days by two fold serial dilution method; method in brief: as §1
[33] = Antibacterial activity against CF patient derived Mycobacterium abscessus subsp. bolletii isolate 116 smooth variant after 3 to 5 days by two fold serial dilution method; settings: Mycobacteroides abscessus; method in brief: as §1

For `C[C@@H](O)[C@H]1C(=O)N2C(C(=O)O)=C(SCCNC=N)C[C@H]12`, the Activity [1] was “Active”, the Activity [2] was “Active” and the Activity [3] was “Active”.

`NCC[C@H](O)C(=O)N[C@@H]1C[C@H](N)[C@@H](O[C@H]2O[C@H](CN)[C@@H](O)[C@H](O)[C@H]2O)[C@H](O)[C@H]1O[C@H]1O[C@H](CO)[C@@H](O)[C@H](N)[C@H]1O` [AMIKACIN] showed an MIC [4] of 12.5 µg/mL (≈ 21.3 µM), an MIC [5] of 12.5 µg/mL (≈ 21.3 µM) and an MIC [6] of 25 µg/mL (≈ 42.7 µM). It also gave an MIC [7] of 12.5 µg/mL (≈ 21.3 µM), an MIC [8] of 12.5 µg/mL (≈ 21.3 µM) and an MIC [9] of 12.5 µg/mL (≈ 21.3 µM). The MIC [10] was 25 µg/mL (≈ 42.7 µM), the MIC [11] was 25 µg/mL (≈ 42.7 µM) and the MIC [12] was 12.5 µg/mL (≈ 21.3 µM). The MIC [13] was 12.5 µg/mL (≈ 21.3 µM), the MIC [14] was 12.5 µg/mL (≈ 21.3 µM) and the MIC [15] was 12.5 µg/mL (≈ 21.3 µM). For the same molecule, the MIC [16] was 25 µg/mL (≈ 42.7 µM), the MIC [17] was 12.8 µg/mL (≈ 21.9 µM) and the MIC [18] was 12.5 µg/mL (≈ 21.3 µM). The MIC [19] was 25 µg/mL (≈ 42.7 µM), the MIC [20] was 12.5 µg/mL (≈ 21.3 µM) and the MIC [21] was 50 µg/mL (≈ 85.4 µM). The MIC [22] was 25 µg/mL (≈ 42.7 µM), the MIC [23] was 12.5 µg/mL (≈ 21.3 µM) and the MIC [24] was 12.5 µg/mL (≈ 21.3 µM). It also gave an MIC [25] of 25 µg/mL (≈ 42.7 µM), an MIC [26] of 12.5 µg/mL (≈ 21.3 µM) and an MIC [27] of 25 µg/mL (≈ 42.7 µM). The MIC [28] was > 100 µg/mL, the MIC [29] was 25 µg/mL (≈ 42.7 µM) and the MIC [30] was 25 µg/mL (≈ 42.7 µM). The MIC [31] was > 100 µg/mL, the MIC [32] was 25 µg/mL (≈ 42.7 µM) and the MIC [33] was 12.5 µg/mL (≈ 21.3 µM).
